ChEMBL document CHEMBL4028911, “Discovery of a Small-Molecule Bromodomain-Containing Protein 4 (BRD4) Inhibitor That Induces AMP-Activated Protein Kinase-Modulated Autophagy-Associated Cell Death in Breast Cancer” (J Med Chem, 2017)
Activity calls are given as the source filed them. The rule behind the calls is not given here.

What was measured:
MDA-MB-231 [1] = test: Induction of autophagy in human MDA-MB-231 cells assessed as induction of autophagic vacuoles at 3 uM by MDC-based fluorescence microscopy; type: functional, cell-based
Procedure, shortened: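 MDA-MB-231 cells exposed to 3 μM for indicated times, stained with 0.05 mM monodansylcadaverine, and autophagic vacuoles viewed by fluorescence microscopy.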

Mus musculus [2] = test: In vivo inhibition of BRD4 expression in BALB/c mouse xenografted with human MDA-MB-231 cells at 100 mg/kg, ig administered once a day for 27 days by Western blot analysis; type: functional, organism-based
Procedure, shortened: (§1)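 Tumor tissues excised from MCF-7 or MDA-MB-231 xenograft mice were lysed and analysed by western blot for BRD4, c-Myc, LC3 and cleaved caspase-3.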

MDA-MB-231 [3] = test: Induction of autophagy in human MDA-MB-231 cells assessed as reduction in cell viability at 3 uM administered at 1 hr post […] addition by MTT assay; type: functional, cell-based
Procedure, shortened: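 MDA-MB-231 cells seeded at 5×10^4 cells/ml and grown 24 h. 3-MA (1 mM) added 1 h before 3 μM test agent. MTT (5 mg/ml) for 4 h, formazan dissolved in DMSO, absorbance read at 570 nm.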

MCF7 [4] = test: Induction of autophagy in human MCF7 cells assessed as cytoplasmic vacuolization at 1.5 uM by electron microscopy; type: functional, cell-based
Procedure, shortened: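 MCF-7 (1.5 µM) or MDA-MB-231 (3 µM) cells treated for indicated times. Cytoplasmic vacuoles examined by transmission electron microscopy.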

[5] = molecular target: T1, AMP-activated protein kinase, AMPK (Homo sapiens) (UniProt P54646+O43741+P54619+Q9UGJ0+Q9Y478+Q13131+Q9UGI9); test: Inhibition of AMPK (unknown origin) at 1 to 10^6 nM using MBP as substrate after 60 mins in presence of ATP by ADO-Glo assay
MCF7 [6] = test: Induction of autophagy in GFP-LC3 fused human MCF7 cells assessed as increase in LC3 puncta at 1.5 uM by fluorescence microscopy; type: functional, cell-based
Procedure, shortened: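 MCF-7 or MDA-MB-231 cells transfected with eGFP-LC3 plasmid, then treated with 1.5 or 3 µM respectively for 24 h. LC3 puncta viewed by fluorescence microscopy.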

[7] = molecular target: T1, AMP-activated protein kinase, AMPK (Homo sapiens); test: Activation of AMPK (unknown origin) at 1 to 10^6 nM using MBP as substrate after 60 mins in presence of ATP by […] assay
Procedure, shortened: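 ADP-Glo luminescent kinase assay; AMPK or ULK1 enzyme, substrate, ATP and compound diluted in 40 mM Tris pH 7.5, 20 mM MgCl2, 0.1 mg/ml BSA, 50 µM DTT. Enzyme (10 ng) mixed with MBP (0.1 µg/µl)/ATP (10 µM) and compound, 60 min at room temperature. ADP-Glo reagent 40 min, then detection reagent 30 min, luminescence read; signal rises with kinase activity.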

MCF7 [8] = test: Induction of autophagy in human MCF7 cells assessed as assessed as cytoplasmic vacuolization; type: functional, cell-based
[9] = molecular target: T2, Bromodomain-containing protein 4 (Homo sapiens, UniProt O60885); test: Inhibition of BRD4 in human MCF7 cells assessed as induction of AMPKalpha phosphorylation at thr172 at 1.5 uM in presence of ATG5 siRNA by Western blot analysis; type: cell-based
Procedure, shortened: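 Cells given 50 nM ATG5 or negative-control siRNA (Lipofectamine RNAiMAX) and used 48 h later, then exposed to 1.5 μM (MCF-7) or 3 μM (MDA-MB-231). p-AMPKα analysed by western blot with β-actin loading control.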

[10] = molecular target: T2, Bromodomain-containing protein 4; test: Inhibition of BRD4 interaction with AMPK in human MCF7 cells at 1.5 uM by co-immunoprecipitation assay; type: cell-based
Procedure, shortened: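 Cells lysed in RIPA buffer (40 mM Tris-HCl pH 7.5, 150 mM NaCl, 0.5% NP-40, 5% glycerol, 10 mM NaF, protease inhibitors). Lysates incubated overnight at 4 °C with BRD4 or p53 antibody plus protein A/G beads, washed 3 times, resolved on 10% SDS-PAGE and blotted for AMPKα or p53.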

[11] = molecular target: T3, Serine/threonine-protein kinase ULK1 (Homo sapiens) (UniProt O75385); test: Inhibition of recombinant human ULK1 (1 to 649 residues) expressed in baculovirus infected Sf9 cells at 1 to 10^6 nM using MBP as substrate after 60 mins in presence of ATP by ADO-Glo assay
T3 sequence (whole entry): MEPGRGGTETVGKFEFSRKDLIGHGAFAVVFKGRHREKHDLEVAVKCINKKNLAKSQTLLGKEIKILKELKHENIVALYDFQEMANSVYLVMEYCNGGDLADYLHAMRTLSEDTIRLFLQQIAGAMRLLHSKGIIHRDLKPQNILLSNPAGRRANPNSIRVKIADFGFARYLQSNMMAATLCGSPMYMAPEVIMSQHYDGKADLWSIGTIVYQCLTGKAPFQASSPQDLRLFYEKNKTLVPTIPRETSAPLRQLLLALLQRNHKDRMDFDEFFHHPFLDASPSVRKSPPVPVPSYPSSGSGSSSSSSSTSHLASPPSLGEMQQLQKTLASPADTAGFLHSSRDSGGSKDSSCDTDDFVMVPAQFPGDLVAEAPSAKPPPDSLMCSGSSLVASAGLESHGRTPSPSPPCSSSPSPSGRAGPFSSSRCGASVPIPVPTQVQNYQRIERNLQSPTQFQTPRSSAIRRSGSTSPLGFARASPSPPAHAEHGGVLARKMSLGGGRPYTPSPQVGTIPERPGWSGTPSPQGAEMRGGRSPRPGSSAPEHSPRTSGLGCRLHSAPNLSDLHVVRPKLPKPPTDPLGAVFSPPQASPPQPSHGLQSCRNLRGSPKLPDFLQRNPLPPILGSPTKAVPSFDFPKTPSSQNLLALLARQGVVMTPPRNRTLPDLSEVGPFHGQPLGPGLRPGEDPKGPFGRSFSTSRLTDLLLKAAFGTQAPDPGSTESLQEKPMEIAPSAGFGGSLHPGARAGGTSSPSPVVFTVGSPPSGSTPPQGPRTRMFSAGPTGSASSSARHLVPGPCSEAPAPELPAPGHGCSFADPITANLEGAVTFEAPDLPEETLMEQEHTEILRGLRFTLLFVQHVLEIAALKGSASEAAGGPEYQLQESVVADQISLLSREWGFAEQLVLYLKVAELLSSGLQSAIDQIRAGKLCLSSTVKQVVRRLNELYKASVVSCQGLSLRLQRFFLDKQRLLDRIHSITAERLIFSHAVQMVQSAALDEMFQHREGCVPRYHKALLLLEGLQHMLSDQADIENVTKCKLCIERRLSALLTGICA

Mus musculus [12] = test: In vivo inhibition of BRD4 expression in BALB/c mouse xenografted with human MCF7 cells at 100 mg/kg, ig administered once a day for 24 days by Western blot analysis; type: functional, organism-based; procedure, shortened: as §1
[13] = molecular target: Bromodomain-containing protein 3 (Homo sapiens, UniProt Q15059); test: Inhibition of recombinant human N-terminal GST-tagged BRD3 bromodomain-2 (306 to 417 residues) expressed in Escherichia coli expression system after 120 mins by TR-FRET assay
Procedure, shortened: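 TR-FRET bromodomain binding. Recombinant BRD domain, BET ligand and test agent in 20 μl assay buffer with 1% DMSO final. Incubated 120 min at room temperature. Blank lacks BET ligand.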

Chain of Bromodomain-containing protein 3 (Q15059 whole entry, the tested form may be a part): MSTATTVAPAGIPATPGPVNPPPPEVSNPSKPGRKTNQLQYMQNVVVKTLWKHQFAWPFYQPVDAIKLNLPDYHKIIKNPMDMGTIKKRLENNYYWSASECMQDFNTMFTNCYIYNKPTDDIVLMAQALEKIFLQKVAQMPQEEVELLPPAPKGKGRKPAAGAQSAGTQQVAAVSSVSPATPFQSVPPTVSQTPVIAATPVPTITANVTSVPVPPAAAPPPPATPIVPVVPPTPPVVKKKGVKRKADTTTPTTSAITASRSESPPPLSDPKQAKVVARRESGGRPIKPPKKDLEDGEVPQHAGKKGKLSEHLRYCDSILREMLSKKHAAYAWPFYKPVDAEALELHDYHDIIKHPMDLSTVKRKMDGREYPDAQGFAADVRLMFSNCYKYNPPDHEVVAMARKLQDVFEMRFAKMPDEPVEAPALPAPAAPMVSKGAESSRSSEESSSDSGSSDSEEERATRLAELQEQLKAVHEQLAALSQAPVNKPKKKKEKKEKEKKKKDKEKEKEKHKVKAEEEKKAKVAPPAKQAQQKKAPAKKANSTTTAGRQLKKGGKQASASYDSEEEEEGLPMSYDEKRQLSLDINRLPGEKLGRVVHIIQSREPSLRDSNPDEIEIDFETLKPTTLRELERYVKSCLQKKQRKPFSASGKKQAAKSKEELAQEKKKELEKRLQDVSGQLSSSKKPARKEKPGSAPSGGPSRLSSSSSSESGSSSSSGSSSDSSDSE

- inhibition [5]: inactive
- Activity [7]: inactive
- inhibition [9]: Active
- inhibition [10]: Active
- inhibition [11]: inactive
- IC50 [13]: > 100 µM
SMILES: Cc1cc(-c2nc3sc4c(c3c(=O)[nH]2)CCN(C)C4)cc(C)c1O
- Activity (MDA-MB-231 [1]): Active
- Activity (Mus musculus [2]): Active
- Activity (MDA-MB-231 [3]): inactive
- Activity (MCF7 [4]): Active
- Activity (MCF7 [6]): Active
- Activity (MCF7 [8]): Active
- Activity (Mus musculus [12]): Active
